Source: ChEMBL document CHEMBL1671864, “First assessment in humans of the safety, tolerability, pharmacokinetics, and ex vivo pharmacodynamic antimalarial activity of the new artemisinin derivative artemisone” (Antimicrob Agents Chemother, 2008)
Values after ≈ are worked out from the molar mass of the structure shown.

What was measured:
Plasma [1] = assay: Tmax in healthy human plasma assessed as metabolite BAY 78-1787 Tmax at 80 mg, po administered as four 20 mg immediate release tablets daily for 3 days during 10 hrs overnight fasting state measured after 1 day; type: ADME, organism-based; details: in vivo, 24 h
How it was run: (§1)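 Healthy Caucasian men (8 active, 4 placebo per dose) dosed with tablets daily for 3 days after 10-h fast. Lithium-heparin plasma sampled predose and 0.25–14 h after day-1 and day-3 doses, stored frozen. Parent and M1–M3 quantified by LC/MS-MS in positive-ion MRM. Tmax taken directly from observed individual data.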

Plasma [2] = assay: Tmax in healthy human plasma assessed as metabolite BAY 78-1787 Tmax at 40 mg, po administered as two 20 mg immediate release tablets daily for 3 days during 10 hrs overnight fasting state measured after 3 day; type: ADME, organism-based; details: in vivo, 72 h; how it was run: as §1
Plasma [3] = assay: Half life in healthy human plasma assessed as metabolite BAY 78-1787 Half life at 80 mg, po administered as four 20 mg immediate release tablets daily for 3 days during 10 hrs overnight fasting state measured after 3 day; type: ADME, organism-based; details: in vivo, 72 h
How it was run: (§2)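 Healthy Caucasian males took tablets once daily for 3 days with 240 ml water after a 10-h fast. Heparinised blood was drawn predose and at 0.25–14 h after the first and last doses. Plasma parent drug and metabolites M1–M3 were measured by LC/MS-MS (MRM, deuterated internal standard). Noncompartmental analysis gave Cmax observed, t1/2 = 0.693/kel and MRT = AUMC/AUC. Values are geometric means.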

Plasma [4] = assay: Half life in healthy human plasma assessed as metabolite BAY 78-1787 Half life at 80 mg, po administered as four 20 mg immediate release tablets daily for 3 days during 10 hrs overnight fasting state measured after 1 day; type: ADME, organism-based; details: in vivo, 24 h; how it was run: as §2
Plasma [5] = assay: Ratio of AUC (0 to infinity) for metabolite BAY 78-1787 to AUC (0 to infinity) for compound in healthy human plasma at 40 mg, po administered as single dose for 3 days measured after 3 days; type: ADME, organism-based; details: in vivo, 72 h
How it was run: (§3)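 Healthy Caucasian men (8 active, 4 placebo per dose) dosed with tablets daily for 3 days after 10-h fast. Plasma sampled 0.25–14 h after first and last doses. Parent and metabolites M1–M3 measured by LC/MS-MS (200 µl plasma). Metabolic ratio is metabolite AUC0-∞ divided by parent AUC0-∞ (log-linear trapezoidal, extrapolated by last concentration/kel). First vs third dose compared by paired t test.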

Plasma [6] = assay: Half life in healthy human plasma assessed as metabolite BAY 78-1787 Half life at 40 mg, po administered as two 20 mg immediate release tablets daily for 3 days during 10 hrs overnight fasting state measured after 1 day; type: ADME, organism-based; details: in vivo, 24 h; how it was run: as §2
Plasma [7] = assay: Ratio of AUC (0 to infinity) for metabolite BAY 78-1787 to AUC (0 to infinity) for compound in healthy human plasma at 80 mg, po administered as single dose for 3 days measured after 3 days; type: ADME, organism-based; details: in vivo, 72 h; how it was run: as §3
Plasma [8] = assay: Cmax in healthy human plasma assessed as metabolite BAY 78-1787 Cmax at 80 mg, po administered as four 20 mg immediate release tablets daily for 3 days during 10 hrs overnight fasting state measured after 3 day; type: ADME, organism-based; parameters: dose 80 mg, route oral; details: in vivo, 72 h
How it was run: (§4)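 Healthy Caucasian male volunteers took 40 mg (two 20-mg IR tablets) or 80 mg (four tablets) orally once daily for 3 days, with 240 ml water after a 10-h fast. Plasma was sampled predose to 14 h after the first and last doses. M1/M2/M3 were quantified by LC/MS-MS MRM against a D4-labelled internal standard. Cmax was read from observed data and AUC by log-linear trapezoidal rule, noncompartmental, geometric means.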

Plasma [9] = assay: Cmax in healthy human plasma assessed as metabolite BAY 78-1787 Cmax at 80 mg, po administered as four 20 mg immediate release tablets daily for 3 days during 10 hrs overnight fasting state measured after 1 day; type: ADME, organism-based; parameters: dose 80 mg, route oral; details: in vivo; how it was run: as §4
Plasma [10] = assay: Cmax in healthy human plasma assessed as metabolite BAY 78-1787 Cmax at 80 mg, po administered as single ascending doses during 10 hrs overnight fasting state; type: ADME, organism-based; parameters: dose 80 mg, route oral; details: in vivo
How it was run: (§5)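 Healthy Caucasian male volunteers, single oral dose of 80 mg as four 20-mg immediate-release tablets, taken with 240 ml water after a 10-h overnight fast. Lithium-heparin venous blood was drawn predose and at 0.25–14 h, and plasma was stored frozen. Metabolites M1/M2/M3 were measured by LC/MS-MS (positive-ion MRM, deuterated internal standard). Noncompartmental analysis, AUC by log-linear trapezoidal rule extrapolated to infinity (Clast/kel), geometric means.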

Plasma [11] = assay: Ratio of AUC (0 to infinity) for metabolite BAY 78-1787 to AUC (0 to infinity) for compound in healthy human plasma at 40 mg, po administered as single dose for 3 days measured after 1 day; type: ADME, organism-based; details: in vivo, 24 h; how it was run: as §3
Plasma [12] = assay: AUC in healthy human plasma assessed as metabolite BAY 78-1787 AUC at 80 mg, po administered as four 20 mg immediate release tablets daily for 3 days during 10 hrs overnight fasting state measured after 1 day; type: ADME, organism-based; parameters: dose 80 mg, time < 10 hr, route oral; details: in vivo; how it was run: as §4
Plasma [13] = assay: Tmax in healthy human plasma assessed as metabolite BAY 78-1787 Tmax at 40 mg, po administered as two 20 mg immediate release tablets daily for 3 days during 10 hrs overnight fasting state measured after 1 day; type: ADME, organism-based; details: in vivo, 24 h; how it was run: as §1
Plasmodium falciparum = assay: Antimalarial activity against Plasmodium falciparum K1 in human plasma assessed as inhibition of hypoxanthine uptake by intraerythrocytic malaria parasites by hypoxanthine incorporation assay; type: functional, organism-based
How it was run: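 K1 or TM90-C2A parasites were sorbitol-synchronized and cultured in RPMI 1640. Drug was diluted in drug-free human serum (0.04–40 ng/ml) or subject plasma was diluted twofold (8–8,192). Parasites were added at 2% hematocrit, 1% parasitemia (>95% rings), and [3H]hypoxanthine uptake was measured over 48 h. IC50 or ID50 came from concentration or dilution-response curves. Equivalent concentration = ID50 × IC50.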

Plasma [14] = assay: Tmax in healthy human plasma assessed as metabolite BAY 78-1787 Tmax at 80 mg, po administered as four 20 mg immediate release tablets daily for 3 days during 10 hrs overnight fasting state measured after 3 day; type: ADME, organism-based; details: in vivo, 72 h; how it was run: as §1
Plasma [15] = assay: Cmax in healthy human plasma assessed as metabolite BAY 78-1787 Cmax at 40 mg, po administered as two 20 mg immediate release tablets daily for 3 days during 10 hrs overnight fasting state measured after 3 day; type: ADME, organism-based; parameters: dose 40 mg, route oral; details: in vivo, 72 h; how it was run: as §4
Plasma [16] = assay: AUC (0 to infinity) in healthy human plasma assessed as metabolite BAY 78-1787 AUC (0 to infinity) at 80 mg, po administered as single ascending doses during 10 hrs overnight fasting state; type: ADME, organism-based; parameters: dose 80 mg, time infinity, route oral; details: in vivo; how it was run: as §5
Plasma [17] = assay: Cmax in healthy human plasma assessed as metabolite BAY 78-1787 Cmax at 40 mg, po administered as two 20 mg immediate release tablets daily for 3 days during 10 hrs overnight fasting state measured after 1 day; type: ADME, organism-based; parameters: dose 40 mg, route oral; details: in vivo, 24 h; how it was run: as §4
Plasma [18] = assay: Ratio of AUC (0 to infinity) for metabolite BAY 78-1787 to AUC (0 to infinity) for compound in healthy human plasma at 80 mg, po administered as single dose for 3 days measured after 1 day; type: ADME, organism-based; details: in vivo, 24 h; how it was run: as §3
Plasma [19] = assay: AUC in healthy human plasma assessed as metabolite BAY 78-1787 AUC at 80 mg, po administered as four 20 mg immediate release tablets daily for 3 days during 10 hrs overnight fasting state measured after 3 day; type: ADME, organism-based; parameters: dose 80 mg, time < 10 hr, route oral; details: in vivo; how it was run: as §4
Plasma [20] = assay: AUC in healthy human plasma assessed as metabolite BAY 78-1787 AUC at 40 mg, po administered as two 20 mg immediate release tablets daily for 3 days during 10 hrs overnight fasting state measured after 3 day; type: ADME, organism-based; parameters: time < 10 hr, dose 40 mg, route oral; details: in vivo; how it was run: as §4
Plasma [21] = assay: Half life in healthy human plasma assessed as metabolite BAY 78-1787 Half life at 40 mg, po administered as two 20 mg immediate release tablets daily for 3 days during 10 hrs overnight fasting state measured after 3 day; type: ADME, organism-based; details: in vivo, 72 h; how it was run: as §2
Plasma [22] = assay: Half-life in healthy human plasma assessed as metabolite BAY 78-1787 half-life at 80 mg, po administered as single ascending doses during 10 hrs overnight fasting state; type: ADME, organism-based; details: in vivo
How it was run: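 Healthy Caucasian male volunteers, single oral dose with 240 ml water after a 10-h overnight fast. Heparinised venous blood was drawn predose and at 0.25–14 h. Plasma was stored frozen. Parent drug and metabolites M1–M3 were measured by LC/MS-MS (MRM, deuterated internal standard). Noncompartmental analysis gave Cmax observed, t1/2 = 0.693/kel (terminal regression) and MRT = AUMC/AUC. Values are geometric means.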

Plasma [23] = assay: AUC in healthy human plasma assessed as metabolite BAY 78-1787 AUC at 40 mg, po administered as two 20 mg immediate release tablets daily for 3 days during 10 hrs overnight fasting state measured after 1 day; type: ADME, organism-based; parameters: dose 40 mg, time < 10 hr, route oral; details: in vivo; how it was run: as §4

C[C@H]1[C@H](N2C=CS(=O)(=O)CC2)O[C@@H]2O[C@]3(C)CC[C@H]4[C@H](C)CC[C@@H]1[C@@]24OO3
Tmax (Plasma [1]): 2 h
Tmax (Plasma [2]): 1.75 h
t1/2 (Plasma [3]): 1.63 h
t1/2 (Plasma [4]): 2.13 h
Ratio (Plasma [5]): 0.62
t1/2 (Plasma [6]): 1.9 h
Ratio (Plasma [7]): 0.79
Cmax (Plasma [8]): 85.3 ng/mL
Cmax (Plasma [9]): 112.6 ng/mL
Cmax (Plasma [10]): 121.1 ng/mL
Ratio (Plasma [11]): 0.63
AUC (Plasma [12]): 296 ng·h/mL
Tmax (Plasma [13]): 1.75 h
IC50 (Plasmodium falciparum): 1.7 ng/mL (≈ 4.26 nM)
Tmax (Plasma [14]): 1.5 h
Cmax (Plasma [15]): 47.8 ng/mL
AUC (Plasma [16]): 315.4 ng·h/mL
Cmax (Plasma [17]): 51.7 ng/mL
Ratio (Plasma [18]): 0.89
AUC (Plasma [19]): 255.2 ng·h/mL
AUC (Plasma [20]): 112.3 ng·h/mL
t1/2 (Plasma [21]): 1.54 h
t1/2 (Plasma [22]): 2.78 h
AUC (Plasma [23]): 112.6 ng·h/mL
